Activity calls are given as the source filed them. The calls are words filed in the database; no cut-off is given here.
Key:
A2058 [1] = assay: Accumulation of A2058 cells in S phase as a measure for cell cycle arrest at 4 uM; format: functional, Homo sapiens
Outline: (§1)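 Human melanoma A2058 cells exposed to graded concentrations (0–4 μM) for 24 h, DMSO as control. Cells collected by trypsinization, fixed in ice-cold 70% ethanol 30 min, treated with 1 mg/mL RNase A at 37 °C 30 min, then stained with propidium iodide/citrate/Triton X-100 at room temperature 30 min in the dark. DNA content of 10 000 events read by flow cytometry; G1, S and G2/M fractions gated from histograms.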

A2058 [2] = assay: Accumulation of A2058 cells in S phase as a measure for cell cycle arrest at 2 uM; format: functional, Homo sapiens; outline: as §1
A2058 [3] = assay: Accumulation of A2058 cells in G2/M phase as a measure for cell cycle arrest at 2 uM; format: functional, Homo sapiens; outline: as §1
A2058 [4] = assay: Accumulation of A2058 cells in G1 phase as a measure for cell cycle arrest at 4 uM; format: functional, Homo sapiens; outline: as §1
Nucleic Acid = assay: Inhibition of cleavage activity of restriction endonuclease BamH1; format: nucleic-acid assay
Outline: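 pBR322 plasmid DNA (0.5 μg) preincubated with compound at 5 μM in restriction buffer pH 7.5 plus BSA 0.1 mg/mL, 37 °C for 1 h. Excess BamHI (20 units) then added, 37 °C for a further 1 h, stopped at 65 °C for 20 min. Products run on 1.0% agarose in TAE at 100 V for 2 h and stained with ethidium bromide. Supercoiled/open-circular and fully linearized DNA run as controls.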

A2058 [5] = assay: Apoptotic effect on A2058 cells by measuring hypodiploid DNA content after 18 hrs exposure to 5 uM; format: functional, Homo sapiens
Outline: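 A2058 human melanoma cells kept at 37 °C in 5% CO2 and passaged with 5 mM EDTA. Exposed to agent at 5 μM for 18 h, trypsinized, fixed 30 min in ice-cold 70% ethanol, and treated with RNase A (1 mg/mL) at 37 °C for 30 min. Stained with PI for 30 min at room temperature in the dark. DNA content read by flow cytometry on 10 000 events, reported as the percentage of cells in the sub-G1 region.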

A2058 [6] = assay: Accumulation of A2058 cells in G1 phase as a measure for cell cycle arrest at 2 uM; format: functional, Homo sapiens; outline: as §1
A2058 [7] = assay: Accumulation of A2058 cells in S phase as a measure for cell cycle arrest at 1 uM; format: functional, Homo sapiens; outline: as §1
A2058 [8] = assay: Accumulation of A2058 cells in G2/M phase as a measure for cell cycle arrest at 1 uM; format: functional, Homo sapiens; outline: as §1
A2058 [9] = assay: Accumulation of A2058 cells in G1 phase as a measure for cell cycle arrest at 1 uM; format: functional, Homo sapiens; outline: as §1
A2058 [10] = assay: Accumulation of A2058 cells in G2/M phase as a measure for cell cycle arrest at 4 uM; format: functional, Homo sapiens; outline: as §1
A2058 [11] = assay: Apoptotic effect on A2058 cells by propidium iodide staining and Annexin V-FITC conjugate at 2 uM; format: functional, cell-based; conditions: Homo sapiens
Outline: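 A2058 cells given graded concentrations for 24 h, then 10^6 cells per sample labelled with annexin V–FITC together with propidium iodide and analysed by two-parameter flow cytometry. Percentage of annexin V-positive cells reported per concentration.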

UACC-62 = assay: Antiproliferative activity against UACC62 melanoma cancer cells; format: functional; conditions: Homo sapiens
SN12C = assay: Antiproliferative activity against SN12C Renal cancer cells; format: functional; conditions: Homo sapiens
M14 = assay: Antiproliferative activity against M14 melanoma cancer cells; format: functional; conditions: Homo sapiens
SF-268 = assay: Antiproliferative activity against SF268 CNS cancer cells; format: functional; conditions: Homo sapiens
RXF 393 = assay: Antiproliferative activity against RXF393 Renal cancer cells; format: functional; conditions: Homo sapiens

SMILES	Activity (Nucleic Acid)	Activity (A2058 [5]) [%]	GI50 (UACC-62) [nM]	GI50 (SN12C) [nM]	GI50 (M14) [nM]	further results
COc1cc2c(cc1OCCCCCCNC(=O)c1cc3ccccc3[nH]1)N=C[C@@H]1CCCN1C2=O	Active	50.6				Activity (A2058 [1]): 42.8%; Activity (A2058 [2]): 25.2%; Activity (A2058 [3]): 47.7%; Activity (A2058 [4]): 29.2%; Activity (A2058 [6]): 25.7%; Activity (A2058 [7]): 15.2%; Activity (A2058 [8]): 42.5%; Activity (A2058 [9]): 41.1%; Activity (A2058 [10]): 12.5%; Activity (A2058 [11]): Active
COc1cc2c(cc1OCCCCNC(=O)c1cc3ccccc3[nH]1)N=C[C@@H]1CCCN1C2=O	Active	46.8				
COc1cc2c(cc1OC(=O)c1cc3ccccc3[nH]1)N=C[C@@H]1CCCN1C2=O		38.5	290	210	162	
COc1cc2c(cc1OCCCCCNC(=O)c1cc3ccccc3[nH]1)N=C[C@@H]1CCCN1C2=O		2.9				
COc1cc2c(cc1O)N=C[C@@H]1CCCN1C2=O		45				
COc1cc2c(cc1OCCCNC(=O)c1cc3ccccc3[nH]1)N=C[C@@H]1CCCN1C2=O	Active	46.8	203	410	173	GI50 (SF-268): 27 nM; GI50 (RXF 393): 25 nM

Reference: ChEMBL document CHEMBL1138123, “Design, synthesis, and biological evaluation of pyrrolo[2,1-c][1,4]benzodiazepine and indole conjugates as anticancer agents” (2006)
